Results from ChEMBL document CHEMBL2384906, “Biological activity, design, synthesis and structure activity relationship of some novel derivatives of curcumin containing sulfonamides” (Eur J Med Chem, 2013).
Values after ≈ are worked out from the molar mass of the structure shown. Active and inactive are the calls of the source. The rule behind the calls is not given here.

How the values were obtained:
[1] = system: Mus musculus; assay: Antiinflammatory activity in mouse assessed as inhibition of carrageenan-induced increase in paw volume at 200 mg/kg, ip administered 1 hr prior to carrageenan challenge measured after 3 hrs relative to control; assay type: functional; details: route intraperitoneal
Procedure, shortened: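 Mice were fasted 2 h and placed in groups of five. Controls received saline i.p. Phenylbutazone was given at 100 mg/kg i.p., curcumin at 200 mg/kg i.p., and derivatives at 200 mg/kg. After 1 h, 0.1 mL of 1% carrageenan in saline was injected subplantar into the right hind paw. Paw volume was followed by plethysmometer for 3 h, and % inhibition was calculated as (Vc − Vt)/Vc × 100.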

[2] = system: Trichoderma viride; assay: Antifungal activity against Trichoderma viride MTCC 1107 after 48 hrs; assay type: functional; details: MTCC 1107, 48 h
[3] = system: Trichoderma viride; assay: Antifungal activity against Trichoderma viride MTCC 1107 assessed as zone of inhibition at 20 uM after 48 hrs by disc diffusion method; assay type: functional
Procedure, shortened: (§1)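 Spores from 4-day potato dextrose agar cultures, suspended in sterile water at 1.5 × 10⁵ CFU/mL. 0.2 mL was spread on potato dextrose agar. 5 mm filter-paper discs soaked with test compound were laid on the lawn. Incubation was 48 h at 28 °C, then the inhibition zone was measured in mm. Fluconazole was the positive control and acetone the negative control.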

[4] = system: Trichoderma viride; assay: Antifungal activity against Trichoderma viride MTCC 1107 assessed as zone of inhibition at 40 uM after 48 hrs by disc diffusion method; assay type: functional; procedure, shortened: as §1
[5] = system: Trichoderma viride; assay: Antifungal activity against Trichoderma viride MTCC 1107 assessed as zone of inhibition at 80 uM after 48 hrs by disc diffusion method; assay type: functional; details: MTCC 1107, 48 h, read-out: IZ; procedure, shortened: as §1
[6] = system: Curvularia lunata; assay: Antifungal activity against Curvularia lunata MTCC 581 after 48 hrs; assay type: functional; details: MTCC 581, 48 h
[7] = system: Curvularia lunata; assay: Antifungal activity against Curvularia lunata MTCC 581 assessed as zone of inhibition at 20 uM after 48 hrs by disc diffusion method; assay type: functional; procedure, shortened: as §1
[8] = system: Curvularia lunata; assay: Antifungal activity against Curvularia lunata MTCC 581 assessed as zone of inhibition at 40 uM after 48 hrs by disc diffusion method; assay type: functional; details: MTCC 581, 48 h, read-out: IZ; procedure, shortened: as §1
[9] = system: Aspergillus flavus; assay: Antifungal activity against Aspergillus flavus MTCC 1021 after 48 hrs; assay type: functional
[10] = system: Curvularia lunata; assay: Antifungal activity against Curvularia lunata MTCC 581 assessed as zone of inhibition at 80 uM after 48 hrs by disc diffusion method; assay type: functional; details: MTCC 581, 48 h, read-out: IZ; procedure, shortened: as §1
[11] = system: Aspergillus flavus; assay: Antifungal activity against Aspergillus flavus MTCC 1021 assessed as zone of inhibition at 80 uM after 48 hrs by disc diffusion method; assay type: functional; procedure, shortened: as §1
[12] = system: Aspergillus niger; assay: Antifungal activity against Aspergillus niger MTCC 1108 after 48 hrs; assay type: functional
[13] = system: Aspergillus niger; assay: Antifungal activity against Aspergillus niger MTCC 1108 assessed as zone of inhibition at 80 uM after 48 hrs by disc diffusion method; assay type: functional; procedure, shortened: as §1
[14] = system: Escherichia coli; assay: Antimicrobial activity against Escherichia coli ATCC 35218 after 24 hrs by broth micro serial dilution method; assay type: functional; details: ATCC 35218, 24 h
Procedure, shortened: (§2)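 This was broth microdilution in autoclaved Mueller-Hinton broth. 150 µL of compound per well was serially diluted […], and 50 µL of test organism was added. Plates were incubated 24 h at 37 °C and optical density was read.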

[15] = system: Escherichia coli; assay: Antimicrobial activity against Escherichia coli ATCC 35218 assessed as diameter of inhibition zone at 20 uM after 24 hrs by Kirby -Baur disc diffusion method; assay type: functional
Procedure, shortened: (§3)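 Kirby-Bauer disc diffusion was used. Acetone stocks (160 µM) were serially doubled down to 80, 40 and 20 µM. 4 µL of each went onto 5 mm sterile paper discs, which were dried 30 min at 50 °C. Inoculum was 1.5 × 10⁸ CFU/mL diluted to 3 × 10² CFU/mL, and 50 µL was spread on Mueller-Hinton agar. After 24 h at 37 °C the inhibition-zone diameter was measured. Ciprofloxacin served as positive control.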

[16] = system: Escherichia coli; assay: Antimicrobial activity against Escherichia coli ATCC 35218 assessed as diameter of inhibition zone at 40 uM after 24 hrs by Kirby -Baur disc diffusion method; assay type: functional; procedure, shortened: as §3
[17] = system: Escherichia coli; assay: Antimicrobial activity against Escherichia coli ATCC 35218 assessed as diameter of inhibition zone at 80 uM after 24 hrs by Kirby -Baur disc diffusion method; assay type: functional; details: ATCC 35218, 24 h, read-out: DIZ; procedure, shortened: as §3
[18] = system: Pseudomonas aeruginosa; assay: Antimicrobial activity against Pseudomonas aeruginosa ATCC 15499 after 24 hrs by broth micro serial dilution method; assay type: functional; details: ATCC 15499, 24 h; procedure, shortened: as §2
[19] = system: Pseudomonas aeruginosa; assay: Antimicrobial activity against Pseudomonas aeruginosa ATCC 15499 assessed as diameter of inhibition zone at 20 uM after 24 hrs by Kirby -Baur disc diffusion method; assay type: functional; procedure, shortened: as §3
[20] = system: Pseudomonas aeruginosa; assay: Antimicrobial activity against Pseudomonas aeruginosa ATCC 15499 assessed as diameter of inhibition zone at 40 uM after 24 hrs by Kirby -Baur disc diffusion method; assay type: functional; procedure, shortened: as §3
[21] = system: Pseudomonas aeruginosa; assay: Antimicrobial activity against Pseudomonas aeruginosa ATCC 15499 assessed as diameter of inhibition zone at 80 uM after 24 hrs by Kirby -Baur disc diffusion method; assay type: functional; details: ATCC 15499, 24 h, read-out: DIZ; procedure, shortened: as §3
[22] = system: Salmonella typhi; assay: Antimicrobial activity against Salmonella typhi ATCC 23564 after 24 hrs by broth micro serial dilution method; assay type: functional, Salmonella enterica subsp. enterica serovar Typhi; details: Salmonella enterica, ATCC 23564, 24 h
[23] = system: Salmonella typhi; assay: Antimicrobial activity against Salmonella typhi ATCC 23564 assessed as diameter of inhibition zone at 20 uM after 24 hrs by Kirby -Baur disc diffusion method; assay type: functional; details: Salmonella enterica subsp. enterica serovar Typhi
[24] = system: Salmonella typhi; assay: Antimicrobial activity against Salmonella typhi ATCC 23564 assessed as diameter of inhibition zone at 40 uM after 24 hrs by Kirby -Baur disc diffusion method; assay type: functional, Salmonella enterica subsp. enterica serovar Typhi; details: Salmonella enterica, ATCC 23564, 24 h; read-out: DIZ
[25] = system: Salmonella typhi; assay: Antimicrobial activity against Salmonella typhi ATCC 23564 assessed as diameter of inhibition zone at 80 uM after 24 hrs by Kirby -Baur disc diffusion method; assay type: functional, Salmonella enterica subsp. enterica serovar Typhi; details: Salmonella enterica, ATCC 23564, 24 h; read-out: DIZ
[26] = system: Bacillus cereus; assay: Antimicrobial activity against Bacillus cereus MTCC 7350 after 24 hrs by broth micro serial dilution method; assay type: functional; details: MTCC 7350, 24 h; procedure, shortened: as §2
[27] = system: Bacillus cereus; assay: Antimicrobial activity against Bacillus cereus MTCC 7350 assessed as diameter of inhibition zone at 80 uM after 24 hrs by Kirby -Baur disc diffusion method; assay type: functional; details: MTCC 7350, 24 h, read-out: DIZ; procedure, shortened: as §3
[28] = system: Staphylococcus aureus; assay: Antimicrobial activity against Staphylococcus aureus ATCC 11632 after 24 hrs by broth micro serial dilution method; assay type: functional; details: ATCC 11632, 24 h; procedure, shortened: as §2
[29] = system: Staphylococcus aureus; assay: Antimicrobial activity against Staphylococcus aureus ATCC 11632 assessed as diameter of inhibition zone at 80 uM after 24 hrs by Kirby -Baur disc diffusion method; assay type: functional; procedure, shortened: as §3

Compound: COc1cc(/C=C/C(=O)CC(=O)/C=C/c2ccc(O)c(OC)c2)ccc1O [CURCUMIN]
- inhibition in vivo at 200 mg/kg [1]: 12.9%
- MIC [2]: > 80 µM
- inhibition zone (IZ) [3]: inactive
- inhibition zone (IZ) [4]: inactive
- zone of inhibition at 80 µM [5]: 9 mm
- MIC [6]: > 80 µM
- inhibition zone (IZ) [7]: inactive
- zone of inhibition at 40 µM [8]: 9 mm
- MIC [9]: inactive
- zone of inhibition at 80 µM [10]: 11 mm
- inhibition zone (IZ) [11]: inactive
- MIC [12]: inactive
- inhibition zone (IZ) [13]: inactive
- MIC [14]: > 80 µM
- diameter of the inhibition zone (DIZ) [15]: inactive
- diameter of the inhibition zone (DIZ) [16]: inactive
- zone of inhibition at 80 µM [17]: 12 mm
- MIC [18]: > 80 µM
- diameter of the inhibition zone (DIZ) [19]: inactive
- diameter of the inhibition zone (DIZ) [20]: inactive
- zone of inhibition at 80 µM [21]: 11 mm
- MIC [22]: > 80 µM
- diameter of the inhibition zone (DIZ) [23]: inactive
- zone of inhibition at 40 µM [24]: 9 mm
- zone of inhibition at 80 µM [25]: 11 mm
- MIC [26]: > 80 µM
- zone of inhibition at 80 µM [27]: 9 mm
- MIC [28]: 80 µM (≈ 29.5 µg/mL)
- diameter of the inhibition zone (DIZ) [29]: inactive
